Neddylation inh – inhibitors of cullin neddylation, primary screen, biochemical, TR-FRET, uHTS, NAE and Ubc12 | NEDD8-conjugating enzyme Ubc12 (Homo sapiens) + NEDD8-activating enzyme E1 regulatory … | AID 651699, 2012 | hit rate 0.58% among 360,000 | inhibition, % at 25 µM; in the data active = inhibition above about 36%
Target sequence (P61081 whole entry, looked up): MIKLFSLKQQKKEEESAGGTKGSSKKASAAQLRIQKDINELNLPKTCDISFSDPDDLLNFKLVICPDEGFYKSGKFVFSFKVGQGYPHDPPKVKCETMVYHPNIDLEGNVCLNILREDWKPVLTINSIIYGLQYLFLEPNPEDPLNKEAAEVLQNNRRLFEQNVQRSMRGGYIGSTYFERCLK
Target sequence (Q13564 whole entry, looked up): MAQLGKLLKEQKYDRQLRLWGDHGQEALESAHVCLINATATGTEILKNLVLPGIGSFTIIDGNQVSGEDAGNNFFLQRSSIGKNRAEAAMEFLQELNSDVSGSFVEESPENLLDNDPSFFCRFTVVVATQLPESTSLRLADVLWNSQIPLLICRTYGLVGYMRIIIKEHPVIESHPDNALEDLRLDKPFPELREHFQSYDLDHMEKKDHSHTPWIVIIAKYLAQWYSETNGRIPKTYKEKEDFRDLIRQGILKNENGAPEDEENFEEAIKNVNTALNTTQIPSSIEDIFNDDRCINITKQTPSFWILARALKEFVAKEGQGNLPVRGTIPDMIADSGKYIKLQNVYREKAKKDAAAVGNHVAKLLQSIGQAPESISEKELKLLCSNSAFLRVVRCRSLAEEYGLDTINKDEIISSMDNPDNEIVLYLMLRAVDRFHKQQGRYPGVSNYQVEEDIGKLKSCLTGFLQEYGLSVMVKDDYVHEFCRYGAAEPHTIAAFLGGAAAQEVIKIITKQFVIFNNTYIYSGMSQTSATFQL
UCH37 DUB inh – inhibitors of human UCH37 deubiquitinase, primary screen, biochemical, Ub-AMC cleavage, fluorescence. purified proteasome/UCH37. inhibition, % (concentration not given with the values). hit rate 0.33% among 330,000. AID 588478, 2011;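 active = mean inhibition over replicate wells above about 20%, limit read from the data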;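 also: 0% = compound-free wells with enzyme and 100% = wells lacking proteasome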
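Signal – fluorescence, ex 355 nm, em 460 nm · System – Proteasome-bound UCH37 · Input – 0.15 nM proteasome as dispensed · Timing – 30 min preincubation with enzyme, 25 min cleavage at room temperature · Read-out basis – percent inhibition of cleavage signal versus uninhibited and no-proteasome wells · Medium – Tris-HCl pH 7.4 with ATP-MgCl2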
UBC9 SUMO inh – inhibitors of in vitro SUMOylation cascade, primary screen, biochemical, HTRF, uHTS; SUMO-conjugating enzyme UBC9 (Homo sapiens), P63279; HTRF SUMOylation assay, SAE1/SAE2 + UBC9; inhibition, % at 35 µM; hit rate 0.36% among 290,000; AID 2006, 2009; in the data active = inhibition above about 50%, passing the limit was not always enough
CTSL1 counter – Fasciola hepatica cathepsin L1 inhibitors, primary screen, counter-screen for PFM18AAP inhibitor project, biochemical, QFRET, fluorogenic peptide substrate. recombinant F. hepatica cathepsin L1, Z-Leu-Arg-MCA fluorescence. inhibition, % at 5.96 µM. hit rate 0.49% among 300,000;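 active = inhibition above the mean of all tested compounds plus 3 SD, set per screening campaign, cut at about 17% in these data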;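 also: 0% = plate median of test compound wells and 100% = 1 µM Z-Phe-Ala-diazomethylketone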
UCH37 reconfirm – retest of human UCH37 deubiquitinase inhibitors, confirmation, biochemical, Ub-AMC cleavage rate, fluorescence; shares compounds with UCH37 DUB inh; Proteasome-bound UCH37; inhibition, % at 20 µM; hit rate 27% among 480;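 active = average inhibition over replicates above about 50%, so the earlier screening hit is confirmed, limit read from the data; inactive = the rest, counted as false positives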;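 also: based on cleavage rate fitted by regression over a 30 min kinetic read; 0% = proteasome plus Ub-AMC and 100% = Ub-AMC without proteasome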
Numbers without * were called inactive; i = inactive; ? = inconclusive; · = no result shown. Compounds with a hit are over-represented: about 1.4% of the library has one in this group of screens.

SMILES	Neddylation inh	UCH37 DUB inh	UBC9 SUMO inh	CTSL1 counter	UCH37 reconfirm
COc1ccccc1NC(=O)COC(=O)c1ccc([N+](=O)[O-])s1	-39.3	72.3*	-0.5	22.0*	5.0
CC(=O)N(N=C1Sc2ccccc2C1=O)c1ccc(C)cc1C	·	34.8*	·	·	26.3
CCOC(=O)c1ccc(NC(=S)N2CCN(c3ccc(N4CCOCC4)nn3)CC2)cc1	·	-15.0	10.2	1.6	·
O=C(NC(=S)NCCC1=CCCCC1)c1ccc(Br)o1	-5.0	1.2	-9.9	-2.1	·
COc1cc(-c2nc(C(=O)NCC3CCCO3)cc3c2[nH]c2ccccc23)cc(OC)c1OC (stereo not given)	44.3*	-50.1	2.7	-6.8	·
CN(C)C=Nc1c(C#N)cnn1-c1ncnc2sc(-c3ccccc3)cc12	·	-8.1	·	·	·
COc1ccc2[nH]c3c(=O)n(CCCC(=O)NC4CCC(C)CC4)c(=S)[nH]c3c2c1 (stereo not given)	1.9	-0.2	·	-5.4	·
CCCC(=O)Nc1cc(-c2nc3ncccc3o2)ccc1C	·	-5.4	2.1	-3.0	·
CCCCCCC(=O)NN=Cc1ccco1	·	2.8	·	·	·
CC(C)(C)OC(=O)CNC(=O)c1[nH]cnc1C(=O)NCC(=O)OCc1ccccc1	-8.4	30.5*	0.0	-0.1	·
CCCCOC(=O)c1ccc(NC(=O)Nc2ccc(OC)c(OC)c2)cc1	7.7	38.0*	-11.9	5.8	-15.6
CCc1ccc(S(=O)(=O)/N=C2\C=C(Nc3cccc(C(=O)O)c3)C(=O)c3ccccc32)cc1	-53.4	·	?	50.6*	·
CC(=NNc1nc(C(=O)O)cs1)c1ccccc1	·	7.3	·	·	·
O=C(NN=Cc1ccc(Cl)cc1)c1sccc1-n1cccc1	·	2.2	·	·	·
Cc1ccc(C(=O)C=CNCc2ccccc2)cc1	·	8.8	·	·	·
O=C1C(Cl)=C(N2CCOCC2)C(=O)N1c1ccccc1Cl	-0.7	4.8	24.1	16.5	·
COc1ccc(C=NNc2nnc(Cc3ccc(OC)c(OC)c3)c(=O)[nH]2)cc1OC	·	5.2	·	·	·
CCOc1ccc(-c2ccc(SCC(=O)NCC3CCCO3)nn2)cc1 (stereo not given)	21.1	-2.1	13.6	-2.8	·
O=C(NC1(O)C(=O)c2ccccc2C1=O)c1c(Cl)cccc1Cl	-6.5	80.5*	95.0*	53.8*	51.8*
Cc1n[nH]c(=O)nc1NN=Cc1cccs1	·	7.9	·	·	·
CC(OC(=O)c1ccc([N+](=O)[O-])s1)C(=O)Nc1ncc(Cl)cc1Cl (stereo not given)	-18.3	57.5*	-6.3	27.1*	4.1
CC(=NNC(=O)Cn1ccc(C(F)(F)F)n1)c1ccc2c(c1)OCO2	·	1.0	·	·	·
COc1ccc(C(C)=NNC(=O)c2ccc(-c3ccccc3)cc2)c(F)c1	·	-3.8	·	·	·
O=C1C(O)=C(O)C(=O)c2ccccc21	-39.0	72.5*	·	61.2*	-37.7
O=c1[nH]c(=O)c2nc(-c3ccc(Cl)cc3)cnc2[nH]1	38.1	-342.8	49.2	2.8	·
SMILES	Neddylation inh	UCH37 DUB inh	UBC9 SUMO inh	CTSL1 counter	UCH37 reconfirm
C/C(C=NNc1nc2ccccc2[nH]1)=C\c1ccccc1	·	-9.6	·	·	·
CCOC(=O)c1c(C)[n+]([O-])c2ccc3c(non3O)c12	-22.9	6.1	-1.3	-1.1	·
CC(C)CCNC(=O)c1ccc(CSCc2cccc(F)c2)o1	-0.7	1.5	12.2	3.1	·
Cc1ccc(C)c(-n2nnnc2SCC(=O)NCCC2=CCCCC2)c1	4.6	59.3*	7.2	0.5	46.7
O=C(O)c1ccc(NN=C/C=C/c2ccc([N+](=O)[O-])o2)cc1	·	30.2*	·	·	36.7
O=C(O)c1cccc(-c2ccc(/C=c3/sc4nc5ccccc5n4c3=O)o2)c1	-0.4	·	84.0*	2.8	·
O=C(O)COc1ccccc1C=NNC(=O)c1cccc(S(=O)(=O)Nc2cccc(Cl)c2)c1	·	6.3	·	·	·
CCC(C)(C)c1ccc(OCCCC[n+]2ccc(C)cc2)c(C(C)(C)CC)c1	·	26.5*	19.3	8.1	20.6
FC(F)(F)c1ccc(NN=Cc2cccnc2)nc1	·	8.6	·	·	·
S=C(Nc1ccc(Nc2ccccc2)cc1)Nc1ccccn1	-5.2	46.1*	-27.9	2.4	-4.1
Cc1ccc(NC2=C(N3CCOCC3)C(=O)c3ccccc3C2=O)cc1	-18.4	28.0*	8.9	17.0*	25.9
O=[N+]([O-])C(N=Nc1ccccc1)=NNc1ccccc1	·	5.2	·	·	·
Cc1ccc(OC(C)C(=O)Nc2ncc(Cl)cc2Cl)c([N+](=O)[O-])n1 (stereo not given)	-10.8	-25.9	·	·	·
CCCc1c(C(=O)NN=Cc2ccccc2C(F)(F)F)nnn1-c1nonc1N	·	5.7	·	·	·
Cc1c(/C(O)=C2\C(=O)C(=O)N(CCCN(C)C)C2c2cccs2)cnn1-c1ccccc1 (stereo not given)	-67.1	35.4*	·	·	2.3
Cc1cccc(C=Nn2c(C)nc3ccccc3c2=O)c1	·	6.2	·	·	·
O=C(O)c1ccc(NC2=C(N3CCOCC3)C(=O)c3ccccc3C2=O)cc1	-4.4	33.8*	3.2	33.4*	18.3
CC(C)(C)N=C1NN=C(c2ccc(Cl)cc2)CS1	-3.7	6.4	2.5	21.5*	·
COc1ccc(NC(=O)/C(C#N)=C/c2ccc(Br)o2)cc1	-11.8	4.0	1.0	4.9	·
Cc1cc(O)c(C=NNc2ccc(F)cc2)c(=O)o1	·	2.2	·	·	·
COc1cc(OC)c2c(c1)C(=O)c1cc(OC)cc(OC)c1C2=O	-34.0	43.0*	21.4	0.6	30.5
Cc1ccc(Cl)cc1NC1=C/C(=N\S(=O)(=O)c2cccs2)c2ccccc2C1=O	-36.4	42.5*	49.4	59.5*	30.7
CCCNS(=O)(=O)c1ccc(OCC(=O)NCCC2=CCCCC2)cc1	1.4	36.4*	-7.3	1.4	45.3
CCCCCCOc1ccc(C=c2sc(=C(C#N)C(=O)NCc3ccco3)n(-c3ccccc3)c2=O)cc1	·	-18.5	·	·	·
CCN(N=Cc1cccs1)c1cc(=O)n(C)c(=O)[nH]1	·	18.2	·	·	·
SMILES	Neddylation inh	UCH37 DUB inh	UBC9 SUMO inh	CTSL1 counter	UCH37 reconfirm
O=C1C(Nc2ccc(O)cc2)=CC(=NS(=O)(=O)c2cccs2)c2ccccc21	·	75.4*	·	·	41.6
CC(C)c1ccc(C=Nn2cnnc2)cc1	·	0.2	·	·	·
Cc1[nH]n(-c2ccccc2)c(=O)c1C(C[N+](=O)[O-])c1ccc(Br)cc1 (stereo not given)	-4.3	29.3*	50.5	-1.4	-20.9
CSc1nnc(-c2ccccc2)c(-c2ccccc2)n1	-9.8	5.0	1.4	1.4	·
O=C(CCN1CCN(C(c2ccccc2)c2ccccc2)CC1)NN=Cc1ccc(O)cc1O	·	-3.7	·	·	·
CC(=NNC(=O)c1nc2ccccn2c1C)c1cc2ccccc2o1	·	9.5	·	·	·
Clc1ccccc1CN1CCN(N=Cc2ccncc2)CC1	·	4.9	·	·	·
NS(=O)(=O)c1ccc(NC(=O)COC(=O)c2ccc([N+](=O)[O-])s2)cc1	-36.2	68.9*	26.0	67.8*	-9.4
Cc1ccc(NC(=O)CSc2nnc(-c3ccco3)o2)c(C)c1	10.3	1.4	-1.5	1.6	·
CC(=O)NNc1nc(-c2ccc(NC(C)=O)cc2)cs1	-5.3	37.0*	-3.6	-0.9	-21.9
